{"data": "Measurements gathered from unrelated publications", "read-out": "cell growth or viability", "note": "Compare with care: the assays were run in different laboratories."}
{"SMILES": "C=CC(=O)c1cccnc1Nc1cc(C(F)(F)F)ccc1OC", "cell line": "NCI-H23", "technique": "SRB", "time": "48 h", "quantity": "GI50", "result": "6.67 µM"}
{"SMILES": "CNC(=O)c1cc(Oc2ccc(NC(=O)Nc3ccc(Cl)c(C(F)(F)F)c3)cc2)ccn1", "cell line": "NCI-H23", "technique": "MTT", "time": "72 h", "quantity": "IC50", "result": "4.25 µM"}
{"SMILES": "O=C(NO)c1ccc(CNc2nc3cccc(-c4ccc5c(c4)OCO5)n3n2)cc1", "cell line": "NCI-H23", "technique": "SRB", "quantity": "GI50", "result": "0.66 µM"}
{"SMILES": "Cc1noc2c1-c1ccccc1C(c1ccc(Cl)cc1)=N[C@H]2CC(N)=O", "cell line": "MOLM-13", "technique": "ATP luminescence", "time": "72 h", "quantity": "IC50", "result": "0.474 µM"}
{"SMILES": "O=C(O)c1cccnc1Nc1cccc(C(F)(F)F)c1", "cell line": "NCI-H23", "technique": "SRB", "time": "48 h", "quantity": "GI50", "result": "> 30 µM"}
{"SMILES": "C=CC(=O)NC1CCN(c2ncc3ncnc(Nc4ccc(Oc5ccc6c(c5)ncn6C)c(C)c4)c3n2)CC1", "cell line": "SNU-601", "quantity": "EC50", "result": "0.00422 µM"}
{"SMILES": "Cc1cc(/C=C/C#N)cc(C)c1Nc1ccnc(Nc2ccc(C#N)cc2)n1", "cell line": "C6661", "technique": "MTT", "time": "48 h", "quantity": "IC50", "result": "4.67 µM"}
{"SMILES": "C=CC(=O)c1cccnc1Nc1cc(C(F)(F)F)ccc1OCc1ccccc1", "cell line": "NCI-H23", "technique": "SRB", "time": "48 h", "quantity": "GI50", "result": "16.5 µM"}
{"SMILES": "C[C@@H]1CC2=C(CN1Cc1cccc(C#N)c1)C(=O)N(Cc1ccc(Br)cc1)C1=NCCN12", "cell line": "MOLM-13", "technique": "MTS", "quantity": "IC50", "result": "0.00793 µM"}
{"SMILES": "Cc1c(C(=O)O)ccc2c3n(nc12)[C@@H]1[C@H](C3)N(CC2CC2)[C@@]2(C(=O)Nc3cc(Cl)ccc32)[C@H]1c1cccc(Cl)c1F", "cell line": "Rh18", "quantity": "GI50", "result": "0.00023 µM"}
{"SMILES": "COc1cc2nc(N3CCN(C(=O)c4ccco4)CC3)nc(N)c2cc1OC", "cell line": "C6661", "technique": "MTT", "time": "48 h", "quantity": "IC50", "result": "27.4 µM"}
{"SMILES": "C=CC(=O)N1CCN(c2nc(=O)n(-c3c(C)ccnc3C(C)C)c3nc(-c4c(O)cccc4F)c(F)cc23)[C@@H](C)C1", "cell line": "SW1573", "technique": "ATP luminescence", "quantity": "IC50", "result": "> 10 µM"}
